This is an account of results in PubChem BioAssay AID624466 (The Scripps Research Institute Molecular Screening Center, 2012).

Hit rate of the full screen: of about 360,000 compounds, about 5,400 (1.5%) were called active. Many of the other results were omitted from the sample, so actives are more common in it than they were. Values without a mark were called inactive.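 The calls were made as follows: active = inhibition above a per-plate cutoff, the mean inhibition of test compounds on that plate plus 3 SD (cut at about 49% in these data); inactive = the rest.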

For this assay, the target named is Trace amine-associated receptor 1 (Homo sapiens) (UniProt Q96RJ0). As to the kind of experiment: human TAAR1 antagonists, primary screen, Fluo-8 calcium fluorescence, CHO RD-HGA16 cells (AID 624466).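 Also: 0% = DMSO plus EC80 beta-PEA response and 100% = DMSO alone without agonist.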 The note with it: CHO RD-HGA16 TAAR1, Fluo-8 calcium fluorescence, antagonist; at 3 µM; stronger effect = higher value. In outline: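 System: CHO RD-HGA16 cells bearing hTAAR1. Reagent: EC80 β-phenethylamine stimulus. Schedule: seeding 17-24 h prior, 75-min 37 °C, 30-min RT dye loading. Signal: Fluo-8 intracellular calcium dye fluorescence, real-time kinetic reads. Read-out: % inhibition from peak post-agonist over basal fluorescence ratio. Benchmarks: vehicle wells and EC80 agonist wells. Replicates: n of 1.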
Chain of Trace amine-associated receptor 1 (Homo sapiens) (Q96RJ0 whole entry, looked up): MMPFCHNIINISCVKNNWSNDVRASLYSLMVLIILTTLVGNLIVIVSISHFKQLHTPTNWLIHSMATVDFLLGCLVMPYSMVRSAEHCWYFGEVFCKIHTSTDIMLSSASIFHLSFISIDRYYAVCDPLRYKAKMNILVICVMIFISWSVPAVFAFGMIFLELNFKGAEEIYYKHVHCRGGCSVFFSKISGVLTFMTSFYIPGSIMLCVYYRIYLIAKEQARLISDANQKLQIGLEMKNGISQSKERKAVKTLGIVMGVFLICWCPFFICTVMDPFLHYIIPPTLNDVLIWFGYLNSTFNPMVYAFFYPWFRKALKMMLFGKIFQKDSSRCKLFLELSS
By inhibition is commonly meant the relative decrease from the control value, in per cent. As for `CCOc1ccc2[nH]c(=O)c(CN(CCCO)S(=O)(=O)c3ccc(F)cc3)cc2c1`, the inhibition was 28.9%.
In the case of `O=C(NCCc1ccc(F)cc1)c1ccc(S(=O)(=O)N2CCCCC2)cc1`, the inhibition is -0.8%.
To `CCOc1cc(N2CCOCC2)c(OCC)cc1NC(=O)COC(=O)[C@H](Cc1c[nH]c2ccccc12)NC(C)=O` belongs 22.1%; to `CCCCC[C@H](C)N1C[C@@H](COCc2ccccc2)Oc2cc(N3CCC[C@@H]3CO)ccc2S1(=O)=O`, -12.8%.
For the molecule `Cc1cccc(C(=O)Nc2ccc(Oc3cnccn3)cc2)c1`, the inhibition is -6.75%.
For `CC1(C)OC(=O)C2=C(C[C@@H](C3CC3)O[C@H]2CCc2cccc(Cl)c2)O1`, the inhibition was -4.58%.
Take `COc1ccc(CCNC2=C(Cl)C(=O)N(Cc3ccccc3)C2=O)cc1OC`: the inhibition is 63% (active).
Regarding `COCCCn1cc(CN2CC(N(C)C)CS2(=O)=O)nn1` (stereo not drawn), the inhibition is -29.3%.
Take `Cc1ccc2nc(-c3ccc(NC(=O)c4cccnc4)cc3)oc2c1`: the inhibition was 45.9%.
`Nc1nc(CC(=O)CSc2ccc(Cl)cc2)nc(Nc2ccc(F)cc2)n1`: the inhibition was -2.27%.
With `COc1ccc(Nc2ncc(C(=O)N3CCN(c4ccccc4OC)CC3)c3ccccc23)cc1`, the inhibition is 49.5% (active).
As to `CCCCCCCCN1C(=O)[C@@H](CC(=O)NCc2ccccc2)C[C@@]2(C(=O)OC)C1=C[C@H](C(C)(C)C)O[C@@H]2C`, the inhibition is -4.61%.
Regarding `COc1ccc(NS(=O)(=O)c2ccc(N3CCOCC3)c(NC(=O)/C=C/C(=O)O)c2)cc1`, the inhibition was -2.93%.
`Oc1ccccc1N1CCN(c2ncnc3sc(-c4ccccc4)cc23)CC1`: the inhibition is 58.6% (active).
`NC(=O)c1oc2ccccc2c1NC(=O)CS(=O)(=O)c1ccccc1`: the inhibition was -13.1%.
As for `COc1ccc(CCNC(=O)COC(=O)Cc2ccccc2F)cc1`, the inhibition is -11.5%.
In the case of `c1ccc2c(CCN3CCNC[C@H]3Cc3cccc4ccccc34)cccc2c1`, the inhibition was 23.8%.
With `CCN(CC(=O)Nc1c(F)cccc1F)C(=O)Cc1cccs1`, the inhibition was -22.6%.
Take `O=C(Oc1ccc(-c2nnco2)cc1)c1ccc(F)c(S(=O)(=O)N2CCOCC2)c1`: the inhibition was 84.1% (active).
Turning to `COc1ccc(CCNC(=O)C(=O)NCC2OCCN2S(=O)(=O)c2ccc(F)cc2)cc1OC` (stereo not drawn), the inhibition was -12%.
As for `COc1cccc(NC(=O)COC(=O)/C=C/c2ccco2)c1`, the inhibition was -14.3%.
Turning to `Cc1cc(C)nc(SC2CCCCC2NS(=O)(=O)c2ccc(Cl)cc2)n1` (stereo not drawn), the inhibition was -8.5%.
Regarding `CC(C)C[C@@H]1COc2cc(N3CCC[C@@H]3CO)ccc2S(=O)(=O)N1`, the inhibition was -24.6%.
As to `COc1ccc(NC(=O)C(c2ccncc2)n2c(=O)c(-c3cc4ccccc4[nH]3)nc3ccccc32)cc1` (stereo not drawn), the inhibition was -5.75%.
`COCCNC(=O)CCCN1C(=O)c2ccccc2Sc2ncccc21`: the inhibition was -9.71%.
In the case of `CN(Cc1ccccc1)C(=O)COC(=O)c1ccccc1Nc1ccccc1`, the inhibition is 22.9%.
With `CCCCn1c(SCC(=O)N2CCC(C(=O)OCC)CC2)nc2cc(S(N)(=O)=O)ccc21`, the inhibition is -5.42%.
For `Cc1cc(Cl)ccc1OCCCC(=O)NCc1ccccn1`, the inhibition is 2.84%.
For the molecule `CC1CCN(C(=O)c2ncn3c2C(=O)N[C@@H](C)C3)CC1`, the inhibition was -2.44%.
Consider `O=C(c1ccc2ccccc2n1)N1CCN(c2ccccc2Cl)CC1`, for which the inhibition was 20.4%.
As for `Cc1ccc2c(c1)N(CC(=O)NCCCN1CCCCC1)C(=O)c1cccnc1O2`, the inhibition is -18.1%.
On to `COc1ccc(-c2[nH]ncc2CN(C)Cc2cccnc2)c(F)c1`, for which the inhibition is -6.76%.
To `COc1cccc(N2CCN(C(=O)C3CCCN(S(=O)(=O)c4cnc[nH]4)C3)CC2)c1` (stereo not drawn) belongs -6.44%; to `COc1cc(SC#N)ccc1N=Cc1c(C)[nH]n(-c2ccc(C)cc2)c1=O`, 87.5% (active); to `COC(=O)C[C@H]1C=C[C@@H](NS(=O)(=O)c2ccc(C)cc2)[C@@H](CO)O1`, -21.2%.
`O=C(CC[C@H]1O[C@@H](n2ccc(=O)[nH]c2=O)[C@H](O)[C@@H]1O)N[C@H](Cc1ccccc1)C(=O)NCCCN1CCCC1=O`: the inhibition was -13.5%.
To `S=C(NCc1ccco1)Nc1ccc2c(c1)OCCO2` belongs -13.5%; to `NC(N)=N/N=C/c1ccc(OCc2ccc(Cl)cc2Cl)cc1`, 73.3% (active); to `CCCCNC(=O)CSc1nc2ccc(NC(=O)CSc3nnc(COc4ccccc4C)n3C)cc2s1`, 23.6%.
To `FC(F)Oc1ccc(NC(=S)NCc2ccco2)cc1Cl` belongs 36.8%.
To `COc1ccc(-c2ccc3c(n2)CCCN3S(=O)(=O)c2ccc(C)cc2)cc1` belongs 24%; to `CCn1c(COc2c(C)cccc2C)nnc1SCc1nc2ccccc2c(=O)[nH]1`, 2.03%; to `COc1cccc(-c2nnc(N(C)C(=O)c3ccno3)s2)c1`, 8.59%.
Turning to `CCCc1nc2ccccc2n1C(C)C(=O)NC(C)(C)C` (stereo not drawn), the inhibition is -0.35%.
For the molecule `CCCCc1c(-c2ccc(Cl)cc2)ncn1CCc1ccccc1OC`, the inhibition is 49.6% (active).
Consider `Cc1ccc(-c2cc(=O)[nH]c(NCc3ccccc3)n2)cc1`, for which the inhibition is -9.41%.
`COc1ccc(N2CCN(C(=O)COC(=O)c3cccc(S(=O)(=O)Nc4ccccc4OC)c3)CC2)cc1`: the inhibition was 21.7%.
Take `Cc1ccc2cccc(OCCCOc3ccccc3CO)c2n1`: the inhibition was 49.6% (active).
For `C[C@H](NC(=O)c1nc[nH]c1C(=O)N[C@@H](C)C(=O)OC(C)(C)C)C(=O)OC(C)(C)C`, the inhibition is 0.46%.
Turning to `COc1cccc(C(=O)NCCS(=O)(=O)NCC2CCCO2)c1` (stereo not drawn), the inhibition is 4.1%.
Consider `CC(=O)Nc1ccccc1OC(C)C(=O)N1CCC(C)CC1` (stereo not drawn), for which the inhibition was -3.93%.
Take `COc1ccc(NC(=O)CN(C)C(=O)c2cc(C)oc2C)cc1`: the inhibition is -28%.
In the case of `Fc1ccc(Cn2nnnc2C(c2cccs2)N2CCCCCC2)cc1` (stereo not drawn), the inhibition is 50% (active).
For the molecule `CN(Cc1ccccc1)C(=O)[C@@H]1CCCN1C(=O)[C@@H]1CCCN1C(=O)c1c(F)cccc1F`, the inhibition is -1.21%.
With `Cc1ccc(CC2(C)C(=O)Nc3ccc(OC(F)(F)F)cc32)cc1` (stereo not drawn), the inhibition was -5.18%.
To `CC(C)(C)OC(=O)NCCCCCNC(=O)c1[nH]cnc1C(=O)Nc1nccs1` belongs 38.9%.
To `CCc1ccccc1OCC(=O)Nc1ccc(C)c(S(=O)(=O)N2CCCCCC2)c1` belongs 53.6% (active); to `C[N+](C)(C)CCNC(=O)c1c[nH]c2ccccc12`, -17.1%; to `CCc1cccc(CC)c1N1C(=O)CC(Sc2ccccc2N)C1=O` (stereo not drawn), -2.71%.
Turning to `COC(=O)c1ccc(CN2C(=O)[C@]3(OCCC=C[C@H]3C)c3c(Br)cccc32)cc1`, the inhibition was -17.5%.
Turning to `O=C(NS(=O)(=O)c1cccs1)[C@H]1O[C@@H](n2ccc(=O)[nH]c2=O)[C@H](O)[C@@H]1O`, the inhibition was -23.6%.
As for `CN(C)c1ccc(C=NCCc2ccc(S(N)(=O)=O)cc2)cc1`, the inhibition is -1.3%.
`COCc1cc(N2CCN(C(=O)OC(C)(C)C)C[C@@H]2C)ccc1N1CCN(Cc2ccccc2)[C@H](C)C1`: the inhibition is -3.16%.
Turning to `C/C(=N\Nc1ncc(Cl)cc1Cl)c1ccc(S(=O)(=O)NCc2ccco2)cc1`, the inhibition was 49.3% (active).
As to `COc1ccc(NC(=O)c2cc(-c3ccc(C)o3)nc3ccccc23)cc1`, the inhibition is 57.4% (active).
As to `COc1ccc(CNC(=O)COC(=O)c2sccc2C)cc1OC`, the inhibition is -9.87%.
To `Cc1ccccc1C(=O)N[C@H](C(=O)N1CCC[C@H]1C(=O)NCc1ccccc1)C(C)C` belongs 14.4%.
As to `Cc1cc(C)cc(N(CC(=O)NCC2CCCO2)S(=O)(=O)c2c(C)noc2C)c1` (stereo not drawn), the inhibition was -14.5%.
Regarding `Cc1c(C(=O)Nc2cccc(S(=O)(=O)N3CCOCC3)c2)oc2ccccc12`, the inhibition was 13.3%.
To `CC(C)(C)OC(=O)NCCCCCNC(=O)c1nc[nH]c1C(=O)NCc1ccccc1` belongs 60% (active); to `CN1C(=O)CN2CCc3ccccc3C2c2cc(Cl)ccc21` (stereo not drawn), -4.12%; to `Cc1ccc(S(=O)(=O)N2[C@@H](Cc3ccccc3)CO[C@H]2CC(=O)OCc2ccccc2)cc1`, 22.8%.
With `CN(C)S(=O)(=O)c1ccc(C(=O)NCCN=C2NS(=O)(=O)c3ccccc32)cc1`, the inhibition is -8.85%.
On to `Cc1ccc2nc(CN(C)C(=O)[C@@H](Cc3ccccc3)NC(=O)[C@H]3O[C@@H](n4ccc(=O)[nH]c4=O)[C@H](O)[C@@H]3O)[nH]c2c1`, for which the inhibition was -7.68%.
To `COc1ccc2sc(-c3ccc(S(C)(=O)=O)cc3)c(-c3ccc(C(N)=O)cc3)c2c1` belongs 50.5% (active); to `O=C(COC(=O)c1cc(S(=O)(=O)N2CCOCC2)ccc1Cl)NCCc1ccccc1`, -6.27%.
Take `c1ccc(CSCCc2ccncc2)cc1`: the inhibition was 5.41%.
For the molecule `COC(=O)N1Cc2ccnnc2CC1c1ccccc1Br` (stereo not drawn), the inhibition was -6.91%.
For the molecule `O=C(COC(=O)c1ccc(O)cc1O)NC(=O)c1ccccc1`, the inhibition was -0.49%.
To `COc1ccc(C(=O)Nc2cccc(/C=C(/CCC(=O)O)c3nc4ccccc4s3)c2)cc1` belongs 57.2% (active).
With `CCCn1nc(C(=O)Nc2ccc3nc(C)sc3c2)c2ccccc2c1=O`, the inhibition was -20.5%.
With `NS(=O)(=O)c1ccc(CNC(=S)NC(=O)c2ccco2)cc1`, the inhibition was 6.18%.
On to `Nc1nonc1-n1nnc(C(=O)N/N=C/c2c[nH]c3ccccc23)c1-c1ccccc1`, for which the inhibition was 59% (active).
`CC(C)n1ncc2c(C(=O)Nc3ccc(CC#N)cc3)cc(C3CC3)nc21`: the inhibition is 35.5%.
Regarding `COc1cccc(CNC(=O)[C@H]2CCCN2C(=O)[C@H]2CCCN2C(=O)C2CCCCC2)c1`, the inhibition is -16.5%.
As to `COc1ccc(-c2[nH]ncc2/C=N/NC(=O)c2cc(Br)ccc2O)c(OC)c1`, the inhibition was -4.36%.
In the case of `CC(=O)Nc1cccc(NC(=O)c2ccc3c(c2)CCN3S(C)(=O)=O)c1`, the inhibition is 50% (active).
For `CCCOc1ccc(F)cc1-c1cc(C(=O)Nc2ccc(F)cc2)[nH]n1`, the inhibition is 15.5%.
